Measured values reported in ChEMBL document CHEMBL4428027, “3-Hydroxypyrimidine-2,4-diones as Selective Active Site Inhibitors of HIV Reverse Transcriptase-Associated RNase H: Design, Synthesis, and Biochemical Evaluations” (J Med Chem, 2016).

Experiments:
[1] = molecular target: T1, Human immunodeficiency virus type 1 reverse transcriptase (Human immunodeficiency virus 1, UniProt Q72547); test: Inhibition of RNase H activity of full length recombinant HIV1 reverse transcriptase assessed as reduction in RNA 5'-end directed cleavage using HTS3 substrate
[2] = Toxicity against human HeLa P4/R5 cells; assay type: cell-based
[3] = molecular target: T1, Human immunodeficiency virus type 1 reverse transcriptase; test: Inhibition of polymerase activity of HIV1 reverse transcriptase using poly(rA)-oligo(dT)16 and [3H]-TTP incubated for 20 mins by liquid scintillation spectrometry
How it was run: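 Reaction mix: 10 µM [3H]-TTP, 40 nM poly(rA)-oligo(dT)16, 50 mM Tris-HCl pH 7.4 (37°C), 60 mM KCl, 5 mM MgCl2. Started with 10 nM RT; 20 min at 37°C. Quenched in ice-cold 10% TCA with 20 mM sodium pyrophosphate, then glass-fibre filtered and washed with TCA and ethanol. Label incorporation read by liquid scintillation.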

[4] = molecular target: T1, Human immunodeficiency virus type 1 reverse transcriptase; test: Inhibition of RNase H activity of full length recombinant HIV1 reverse transcriptase assessed as reduction in nonspecific internal cleavage using HTS1 substrate; conditions: read-out: IC50
How it was run: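 Recombinant p66/p51 RT heterodimer. Fluorescent RNA/DNA duplex substrate HTS-1 measures internal cleavage. IC50 is the mean of at least three independent experiments.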

[5] = molecular target: T1, Human immunodeficiency virus type 1 reverse transcriptase; test: Inhibition of RNase H activity of full length recombinant HIV1 reverse transcriptase assessed as reduction in DNA 3'-end cleavage using HTS2 substrate
How it was run: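 Recombinant p66/p51 RT heterodimer. Fluorescent RNA/DNA duplex substrate HTS-2 reports DNA 3′-end-directed (polymerase-dependent) cleavage. IC50 is the mean of at least three independent experiments.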

[6] = molecular target: T1, Human immunodeficiency virus type 1 reverse transcriptase; test: Inhibition of re-constituted HIV1 reverse transcriptase RNase H domain fragment; conditions: read-out: IC50
How it was run: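 Secondary check using a catalytically active, isolated HIV RNase H domain fragment (reconstituted) with duplex substrate HTS-1.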

SMILES	IC50 ([1]; read-out: IC50) [nM]	CC50 [2] [nM]	IC50 ([3]; read-out: IC50) [nM]	IC50 [4] [nM]	IC50 ([5]; read-out: IC50) [nM]	IC50 [6] [nM]	IC50 [3]	IC50 [1]	IC50 [5]
Cn1c(Nc2ccc(-c3ccc(C#N)cc3)cc2)cc(=O)n(O)c1=O	3700	12000	3300	1100	2600	1000			
COc1ccc(-c2ccc(Nc3cc(=O)n(O)c(=O)n3C)cc2)c(OC)c1	5300			1500	4300		Not Active		
O=c1nc(Nc2ccc(-c3cnc4ccccc4c3)cc2)c2cccnc2n1O		2000							
COc1ccc(-c2cccc(Nc3cc(=O)n(O)c(=O)n3C)c2)cc1	3100	3000	3600	500	2600	1100			
O=c1cc(Nc2ccc(-c3ccc(Cl)cc3)cc2)[nH]c(=O)n1O	600		990	470	660				
COc1cccc(-c2ccccc2Oc2cc(=O)n(O)c(=O)n2C)c1		6000		5700		12000	Not Active	Not Active	Not Active
COc1ccc(-c2cccc(Nc3cc(=O)n(O)c(=O)n3C)c2)cc1OC	3000	10000	5800	500	2200	900			
O=c1cc(Nc2ccc(-c3ccccc3O)cc2)[nH]c(=O)n1O	460		830	240	490				
COc1ccccc1-c1ccc(Oc2cc(=O)n(O)c(=O)n2C)cc1	22000	5000		2800		6200	Not Active		Not Active
COc1ccc(-c2cccc(Oc3cc(=O)n(O)c(=O)n3C)c2)cc1	4700	2500		400	4000	1800	Not Active		
O=c1cc(Nc2ccc(-c3ccccc3)cc2)[nH]c(=O)n1O	300	> 25000	2000	250	300	150			
Cn1c(Oc2ccccc2-c2ccc(Cl)cc2)cc(=O)n(O)c1=O	13000		14000	3300					Not Active
COc1cccc(-c2cccc(Oc3cc(=O)n(O)c(=O)n3C)c2)c1	9400	5000		1000	17000	3600	Not Active		
Cc1noc(C)c1-c1ccccc1Nc1cc(=O)n(O)c(=O)n1C				6600			Not Active	Not Active	Not Active
Cn1c(Oc2ccc(-c3ccccc3)cc2)cc(=O)n(O)c1=O	6000	5000		1900	5300	2100	Not Active		
COc1ccccc1-c1cccc(Oc2cc(=O)n(O)c(=O)n2C)c1	13000	6000		2500		4400	Not Active		Not Active
COc1ccc(-c2ccc(Oc3cc(=O)n(O)c(=O)n3C)cc2)cc1	12000	6000		1600	11000	4700	Not Active		
O=c1cc(Nc2ccc(-c3cccc(O)c3)cc2)[nH]c(=O)n1O	400		790	220	430				
Cn1c(Oc2ccc(-c3ccc(Cl)cc3)cc2)cc(=O)n(O)c1=O	11000			2400			Not Active		Not Active
Cn1c(Nc2ccc(-c3ccccc3)cc2)cc(=O)n(O)c1=O	5100	6000		800	3500	1700	Not Active		
Cn1c(Nc2cccc(-c3ccc(C#N)cc3)c2)cc(=O)n(O)c1=O	3400	10000	5000	700	2300	1000			
COc1ccccc1-c1cccc(Nc2cc(=O)n(O)c(=O)n2C)c1	3800	6000	6600	1200	2100	1000			
Cn1c(Nc2cccc(-c3ccc(O)cc3)c2)cc(=O)n(O)c1=O	2700		12000	750	3800				
